Our source for the protection from cytokine-induced ATP loss values is PubChem BioAssay AID488910 (Broad Institute, 2010).

Screen size: about 20,000 compounds; about 25 (0.1%) were called active. This excerpt belongs to a sample that is enriched for actives. A number with no mark means an inactive call.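 Rule for the calls: active = mean replicate protection from cytokine-induced ATP loss at least 50% and at least 75% of replicates each reaching 50%; inconclusive = meets only one of the two criteria, mean or replicate share; inactive = fails both the mean and replicate share criteria.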

A short description of the test: protection of INS-1E cells from cytokine death, primary screen, ATP luminescence, single point (AID 488910). To be noted: INS-1E cytokine-induced death, 48 h, at 10 µM, stronger effect = higher value, normalised: neutral wells 0, positive control 100. Summed up: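 Assay system: INS-1E rat cells / Quantity: 8000 cells per well / Medium: RPMI without phenol red, 5% FBS / Probe or stimulus: three-cytokine cocktail (IFN-γ, TNF-α, IL-1β) / Dosing: one compound concentration, pin transfer / Timing: 48 h co-treatment, 10 min post-lysis read / Technique: CellTiter-Glo luminescence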
For `C[C@@H]1CN([C@H](C)CO)C(=O)c2cc(NC(=O)CCCCCC(=O)Nc3ccccc3N)ccc2O[C@H]1CN(C)C(=O)Nc1ccc(C(F)(F)F)cc1`, the protection from cytokine-induced ATP loss is 1.3%.

With `C[C@@H]1CN([C@H](C)CO)C(=O)c2cccc(NC(=O)CCCCCC(=O)Nc3ccccc3N)c2O[C@H]1CN(C)CC1CCCCC1`, the protection from cytokine-induced ATP loss is 4.11%.

With `Cc1noc(C)c1NC(=O)Nc1ccc2c(c1)C(=O)N([C@@H](C)CO)C[C@H](C)[C@@H](CN(C)C(=O)Nc1ccccc1)O2`, the protection from cytokine-induced ATP loss was -2.87%.

`C[C@H]1CN([C@@H](C)CO)C(=O)Cc2cc(NC(=O)Nc3ccc(F)cc3)ccc2O[C@H]1CN(C)S(=O)(=O)c1ccc(F)cc1`: the protection from cytokine-induced ATP loss is -1.52%.

For `CNC[C@H]1Oc2ccc(NC(=O)C3CCCCC3)cc2C(=O)N([C@H](C)CO)C[C@@H]1C`, the protection from cytokine-induced ATP loss was 1.62%.

For `COc1ccc(NC(=O)N(C)C[C@@H]2Oc3ccc(NC(=O)Nc4ccccc4)cc3CC(=O)N([C@H](C)CO)C[C@@H]2C)cc1`, the protection from cytokine-induced ATP loss was 9.6%.

`C[C@@H]1CN([C@@H](C)CO)C(=O)Cc2cc(NS(=O)(=O)c3ccc(F)cc3)ccc2O[C@@H]1CN(C)S(=O)(=O)c1cccs1`: the protection from cytokine-induced ATP loss is 4.79%.

Turning to `C[C@H]1CN([C@@H](C)CO)C(=O)c2cccc(NC(=O)Nc3ccccc3)c2O[C@H]1CN(C)C(=O)Nc1cccc2ccccc12`, the protection from cytokine-induced ATP loss is 6.53%.

As to `CC(C)NC(=O)N(C)C[C@H]1Oc2ccc(NS(C)(=O)=O)cc2CC(=O)N([C@@H](C)CO)C[C@@H]1C`, the protection from cytokine-induced ATP loss is 2.48%.

Regarding `COc1ccc(NC(=O)N(C)C[C@H]2Oc3ccc(N(C)C)cc3C(=O)N([C@@H](C)CO)C[C@H]2C)cc1`, the protection from cytokine-induced ATP loss is 3.7%.

Consider `COc1ccc(NC(=O)N(C)C[C@H]2Oc3ccc(NC(=O)NC(C)C)cc3CC(=O)N([C@H](C)CO)C[C@H]2C)cc1`, for which the protection from cytokine-induced ATP loss was 14%.

In the case of `COc1ccc(CN(C)C[C@@H]2Oc3ccc(NS(=O)(=O)c4cn(C)cn4)cc3C(=O)N([C@@H](C)CO)C[C@@H]2C)cc1`, the protection from cytokine-induced ATP loss is 7.8%.

With `C[C@@H]1CN([C@H](C)CO)C(=O)Cc2cc(NC(=O)CCCCCC(=O)Nc3ccccc3N)ccc2O[C@H]1CN(C)S(=O)(=O)c1ccc(F)cc1`, the protection from cytokine-induced ATP loss was 9.28%.

With `C[C@H](CO)N1C[C@H](C)[C@H](CN(C)C(=O)Nc2cccc3ccccc23)Oc2ccc(NS(C)(=O)=O)cc2C1=O`, the protection from cytokine-induced ATP loss was 4.67%.

As for `C[C@H](CO)N1C[C@H](C)[C@H](CN(C)C)Oc2ccc(NC(=O)c3ccncc3)cc2CC1=O`, the protection from cytokine-induced ATP loss is 2%.

Take `COc1ccc(NC(=O)N(C)C[C@@H]2Oc3c(NS(=O)(=O)c4cn(C)cn4)cccc3C(=O)N([C@H](C)CO)C[C@@H]2C)cc1`: the protection from cytokine-induced ATP loss is -3.57%.

Take `C[C@@H]1CN([C@H](C)CO)C(=O)Cc2cc(NC(=O)C3CCCCC3)ccc2O[C@@H]1CN(C)Cc1ccc(C(F)(F)F)cc1`: the protection from cytokine-induced ATP loss is -23.1%.

As for `Cc1ccc(S(=O)(=O)Nc2ccc3c(c2)CC(=O)N([C@H](C)CO)C[C@@H](C)[C@H](CN(C)Cc2ccc(C(F)(F)F)cc2)O3)cc1`, the protection from cytokine-induced ATP loss was 4.83%.

Regarding `C[C@@H]1CN([C@H](C)CO)C(=O)Cc2cc(NC(=O)CCN3CCOCC3)ccc2O[C@@H]1CN(C)S(C)(=O)=O`, the protection from cytokine-induced ATP loss was 3.88%.

Consider `COc1cc(/C=C/C=N/NC(=O)CCCCCC(=O)Nc2ccccc2O)ccc1O`, for which the protection from cytokine-induced ATP loss was -1.89%.

Take `C[C@@H]1CN([C@@H](C)CO)C(=O)c2cccc(NS(=O)(=O)c3ccc(F)cc3)c2O[C@H]1CN(C)S(=O)(=O)c1cccs1`: the protection from cytokine-induced ATP loss was 2.23%.

`C[C@@H]1CN([C@@H](C)CO)C(=O)c2cc(NS(C)(=O)=O)ccc2O[C@@H]1CN(C)C(=O)Nc1ccccc1`: the protection from cytokine-induced ATP loss is -5.38%.

As to `Cc1noc(C)c1NC(=O)N(C)C[C@@H]1Oc2c(NC(=O)C3CCCCC3)cccc2C(=O)N([C@H](C)CO)C[C@@H]1C`, the protection from cytokine-induced ATP loss was 10.1%.

For the compound `Cc1noc(C)c1NC(=O)N(C)C[C@@H]1Oc2ccc(NS(=O)(=O)c3ccc(Cl)cc3)cc2C(=O)N([C@@H](C)CO)C[C@H]1C`, the protection from cytokine-induced ATP loss was 5.78%.

On to `CC(C)NC(=O)Nc1ccc2c(c1)C(=O)N([C@H](C)CO)C[C@H](C)[C@@H](CN(C)S(C)(=O)=O)OCCCC[C@@H](C)O2`, for which the protection from cytokine-induced ATP loss is 1.03%.

Turning to `C[C@@H]1CN([C@H](C)CO)C(=O)Cc2cc(NC(=O)c3ccncc3)ccc2O[C@@H]1CN(C)Cc1ccncc1`, the protection from cytokine-induced ATP loss was 13.2%.

On to `CC(C)NC(=O)N(C)C[C@H]1Oc2c(NC(=O)C3CCCCC3)cccc2C(=O)N([C@@H](C)CO)C[C@H]1C`, for which the protection from cytokine-induced ATP loss is 10.6%.

Take `C[C@H](CO)N1C[C@H](C)[C@@H](CN(C)S(=O)(=O)c2ccccc2)Oc2c(NC(=O)c3ccc(-c4nccs4)cc3)cccc2C1=O`: the protection from cytokine-induced ATP loss was 5.11%.

Regarding `Cc1noc(C)c1NC(=O)Nc1cccc2c1O[C@H](CN(C)C(=O)Nc1ccccc1)[C@@H](C)CN([C@H](C)CO)C2=O`, the protection from cytokine-induced ATP loss was 6.69%.

Consider `Cc1ccc(S(=O)(=O)N(C)C[C@@H]2Oc3ccc(N(C)C)cc3C(=O)N([C@@H](C)CO)C[C@H]2C)cc1`, for which the protection from cytokine-induced ATP loss is -1.09%.

`C[C@H]1CN([C@@H](C)CO)C(=O)c2cccc(NC(=O)Nc3ccc(C(F)(F)F)cc3)c2O[C@@H]1CN(C)Cc1ccccc1`: the protection from cytokine-induced ATP loss is -19.3%.

For the compound `CNC[C@H]1Oc2ccc(NS(=O)(=O)c3cn(C)cn3)cc2C(=O)N([C@@H](C)CO)C[C@@H]1C`, the protection from cytokine-induced ATP loss was -1.06%.

Take `C[C@@H]1CN([C@@H](C)CO)C(=O)Cc2cc(NC(=O)C3CCCCC3)ccc2O[C@@H]1CN(C)C(=O)Nc1ccc(C(F)(F)F)cc1`: the protection from cytokine-induced ATP loss is -12.7%.

Turning to `CC(C)NC(=O)N(C)C[C@H]1Oc2c(NC(=O)Nc3ccc(F)cc3)cccc2C(=O)N([C@@H](C)CO)C[C@@H]1C`, the protection from cytokine-induced ATP loss was 12.3%.

On to `C[C@@H]1CN([C@H](C)CO)C(=O)c2cccc(NS(=O)(=O)c3ccc(F)cc3)c2O[C@@H]1CN(C)C(=O)Nc1ccc(C(F)(F)F)cc1`, for which the protection from cytokine-induced ATP loss was -38%.

Consider `Cc1noc(C)c1NC(=O)Nc1ccc2c(c1)C(=O)N([C@H](C)CO)C[C@@H](C)[C@H](CN(C)Cc1ccncc1)O2`, for which the protection from cytokine-induced ATP loss was 3.35%.

As for `CN(C)CCCOc1ccc(/C=N/NC(=O)c2cccc(C(=O)NO)c2)cc1`, the protection from cytokine-induced ATP loss is -4.67%.

Regarding `C[C@H](CO)N1C[C@H](C)[C@@H](CN(C)Cc2ccc(C(=O)Nc3ccccc3N)cc2)Oc2c(NC(=O)C3CC3)cccc2C1=O`, the protection from cytokine-induced ATP loss was -6.93%.

Regarding `C[C@@H]1CN([C@H](C)CO)C(=O)c2cccc(NS(=O)(=O)c3ccc(Cl)cc3)c2O[C@H]1CN(C)Cc1ccc(C(F)(F)F)cc1`, the protection from cytokine-induced ATP loss is 6.19%.

`Cc1ccc(S(=O)(=O)N(C)C[C@@H]2Oc3c(NS(C)(=O)=O)cccc3C(=O)N([C@@H](C)CO)C[C@H]2C)cc1`: the protection from cytokine-induced ATP loss is -1.18%.

For the compound `COc1ccc(NC(=O)Nc2cccc3c2O[C@H](CN(C)S(=O)(=O)c2ccc(F)cc2)[C@H](C)CN([C@H](C)CO)C3=O)cc1`, the protection from cytokine-induced ATP loss is -2.75%.

Regarding `C[C@H](CO)N1C[C@H](C)[C@@H](CN(C)C(=O)Nc2ccccc2)Oc2c(NC(=O)CCCCCC(=O)Nc3ccccc3N)cccc2C1=O`, the protection from cytokine-induced ATP loss was 4.22%.

Regarding `Cc1noc(C)c1NC(=O)Nc1cccc2c1O[C@@H](CN(C)CC1CCCCC1)[C@H](C)CN([C@@H](C)CO)C2=O`, the protection from cytokine-induced ATP loss is -7.27%.

As to `C[C@H]1CN([C@@H](C)CO)C(=O)c2cccc(NC(=O)c3ccncc3)c2O[C@@H]1CN(C)C`, the protection from cytokine-induced ATP loss was 7.37%.

As to `Cc1noc(C)c1NC(=O)Nc1ccc2c(c1)C(=O)N([C@H](C)CO)C[C@H](C)[C@H](CN(C)Cc1ccc(Oc3ccccc3)cc1)O2`, the protection from cytokine-induced ATP loss is -15.9%.

Turning to `C[C@@H]1CN([C@H](C)CO)C(=O)c2cc(NS(=O)(=O)c3ccccc3)ccc2O[C@H]1CN(C)S(=O)(=O)c1ccc(Cl)cc1`, the protection from cytokine-induced ATP loss was -7.86%.

For `COC(=O)CCCCCCC(=O)N/N=C/c1ccc(O)c(OC)c1`, the protection from cytokine-induced ATP loss is 9.74%.

Turning to `Cc1ccc(S(=O)(=O)N(C)C[C@@H]2OCCCC[C@@H](C)Oc3ccc(NS(=O)(=O)c4ccccc4)cc3C(=O)N([C@H](C)CO)C[C@@H]2C)cc1`, the protection from cytokine-induced ATP loss is -4.67%.

Consider `C[C@@H]1CN([C@@H](C)CO)C(=O)c2cccc(NS(=O)(=O)c3ccc(Cl)cc3)c2O[C@@H]1CN(C)C(=O)Nc1ccccc1`, for which the protection from cytokine-induced ATP loss is 0.662%.

Take `CC(C)NC(=O)Nc1ccc2c(c1)C(=O)N([C@@H](C)CO)C[C@@H](C)[C@H](CN(C)Cc1ccc(-c3ccccc3)cc1)O2`: the protection from cytokine-induced ATP loss is -8.83%.

Turning to `C[C@H]1CN([C@@H](C)CO)C(=O)c2cccc(NS(=O)(=O)c3cn(C)cn3)c2O[C@@H]1CN(C)C(=O)Nc1ccc(F)cc1`, the protection from cytokine-induced ATP loss is 11.3%.

Regarding `O=C(O)CCCCCCC(=O)N/N=C/c1ccncc1Br`, the protection from cytokine-induced ATP loss was 6.66%.

Consider `C[C@@H]1CN([C@H](C)CO)C(=O)c2cccc(NS(=O)(=O)c3ccc(F)cc3)c2O[C@@H]1CN(C)S(=O)(=O)c1ccc(Cl)cc1`, for which the protection from cytokine-induced ATP loss was 0.697%.

For the compound `COc1ccc(NC(=O)N(C)C[C@H]2Oc3ccc(NC(=O)Nc4ccc5c(c4)OCO5)cc3C(=O)N([C@H](C)CO)C[C@H]2C)cc1`, the protection from cytokine-induced ATP loss was 3.2%.

For `COc1ccc(NC(=O)Nc2ccc3c(c2)C(=O)N([C@H](C)CO)C[C@H](C)[C@@H](CN(C)C(=O)Nc2ccc4c(c2)OCO4)O3)cc1`, the protection from cytokine-induced ATP loss was 3.11%.

Regarding `Cc1ccc(S(=O)(=O)Nc2ccc3c(c2)C(=O)N([C@@H](C)CO)C[C@H](C)[C@H](CN(C)C(=O)Nc2ccc(C(F)(F)F)cc2)O3)cc1`, the protection from cytokine-induced ATP loss is -7.22%.
